This note sets out measurements from ChEMBL document CHEMBL1150387, “Development and experimental validation of a docking strategy for the generation of kinase-targeted libraries” (J Med Chem, 2008).

Experiment [1] concerns the target Tyrosine-protein kinase Lck (Homo sapiens) (UniProt P06239). As to the kind of experiment: Inhibition of Lck at 10 uM by HTRF assay relative to control. Put shortly: (§1)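 HTRF kinase assay, one panel of kinases. Inhibitor stock 50 µM in 100% DMSO; tested at 10 µM. ATP and substrate at final levels near Km. Final buffer: 50 mM Hepes/NaOH pH 7.4, 40 µM Na3VO4, 0.005% Tween-20, 1 mM DTT, MnCl2 or MgCl2 at kinase-dependent levels. Started by adding ATP/substrate. Reaction run at room temperature, time varied by kinase. Detection mix in 50 mM Hepes pH 7.4, 0.1% BSA, 150 mM KF, incubated ≥1 h at room temperature. Activity expressed as % of uninhibited control; n=2.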
Background: In TR-FRET formats the signal depends on donor and acceptor labels being close together.

The target in experiment [2] is Rho-associated protein kinase 2 (Homo sapiens) (UniProt O75116). As to the kind of experiment: Inhibition of ROCK2 at 10 uM by HTRF assay relative to control. In short, it runs like this: as §1
Experiment [3] deals with Epidermal growth factor receptor (Homo sapiens) (UniProt P00533). Nature of the experiment: Inhibition of EGFR at 10 uM by HTRF assay relative to control. In short, it runs like this: as §1
Experiment [4] concerns the target Serine/threonine-protein kinase Chk2 (Homo sapiens) (UniProt O96017). Nature of the experiment: Inhibition of CHK2 at 10 uM by HTRF assay relative to control. Put shortly:
as §1

The target of experiment [5] is Mitogen-activated protein kinase 8 (Homo sapiens) (UniProt P45983). As to the kind of experiment: Inhibition of JNK1 at 10 uM by HTRF assay relative to control. Put shortly:
as §1

In experiment [6] the target is T1, Inhibitor of nuclear factor kappa-B kinase subunit beta (Homo sapiens) (UniProt O14920).
T1 sequence (whole entry): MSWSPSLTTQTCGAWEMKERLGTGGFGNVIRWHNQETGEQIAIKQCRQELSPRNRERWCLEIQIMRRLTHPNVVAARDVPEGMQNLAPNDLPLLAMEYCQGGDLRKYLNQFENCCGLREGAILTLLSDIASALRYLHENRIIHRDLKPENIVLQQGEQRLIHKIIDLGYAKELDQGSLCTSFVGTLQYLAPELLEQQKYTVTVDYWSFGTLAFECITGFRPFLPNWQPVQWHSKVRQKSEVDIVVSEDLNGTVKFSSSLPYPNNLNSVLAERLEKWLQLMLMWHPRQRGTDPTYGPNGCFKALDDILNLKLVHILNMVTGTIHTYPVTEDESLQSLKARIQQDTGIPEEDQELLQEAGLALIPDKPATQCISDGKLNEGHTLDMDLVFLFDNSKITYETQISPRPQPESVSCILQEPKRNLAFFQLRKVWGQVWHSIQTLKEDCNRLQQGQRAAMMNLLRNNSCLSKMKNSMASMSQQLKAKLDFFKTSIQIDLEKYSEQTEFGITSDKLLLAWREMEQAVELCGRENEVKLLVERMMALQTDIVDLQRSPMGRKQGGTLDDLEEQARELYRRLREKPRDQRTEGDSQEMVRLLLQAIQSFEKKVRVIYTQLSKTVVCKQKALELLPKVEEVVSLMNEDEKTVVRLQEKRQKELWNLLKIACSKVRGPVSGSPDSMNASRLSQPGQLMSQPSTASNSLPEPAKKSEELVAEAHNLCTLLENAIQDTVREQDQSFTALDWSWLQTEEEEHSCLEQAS
Nature of the experiment: Inhibition of IKK-beta at 10 uM by HTRF assay relative to control. Put shortly: as §1

Experiment [7] deals with Mitogen-activated protein kinase 14 (Homo sapiens) (UniProt Q16539). Nature of the experiment: Inhibition of p38alpha at 10 uM by HTRF assay relative to control. Put shortly: as §1
Experiment [8] deals with Tyrosine-protein kinase Lyn (Homo sapiens) (UniProt P07948). As to the kind of experiment: Inhibition of Lyn at 10 uM by HTRF assay relative to control. Put shortly:
as §1

The target of experiment [9] is T2, Tyrosine-protein kinase JAK3 (Homo sapiens) (UniProt P52333).
T2 sequence (whole entry): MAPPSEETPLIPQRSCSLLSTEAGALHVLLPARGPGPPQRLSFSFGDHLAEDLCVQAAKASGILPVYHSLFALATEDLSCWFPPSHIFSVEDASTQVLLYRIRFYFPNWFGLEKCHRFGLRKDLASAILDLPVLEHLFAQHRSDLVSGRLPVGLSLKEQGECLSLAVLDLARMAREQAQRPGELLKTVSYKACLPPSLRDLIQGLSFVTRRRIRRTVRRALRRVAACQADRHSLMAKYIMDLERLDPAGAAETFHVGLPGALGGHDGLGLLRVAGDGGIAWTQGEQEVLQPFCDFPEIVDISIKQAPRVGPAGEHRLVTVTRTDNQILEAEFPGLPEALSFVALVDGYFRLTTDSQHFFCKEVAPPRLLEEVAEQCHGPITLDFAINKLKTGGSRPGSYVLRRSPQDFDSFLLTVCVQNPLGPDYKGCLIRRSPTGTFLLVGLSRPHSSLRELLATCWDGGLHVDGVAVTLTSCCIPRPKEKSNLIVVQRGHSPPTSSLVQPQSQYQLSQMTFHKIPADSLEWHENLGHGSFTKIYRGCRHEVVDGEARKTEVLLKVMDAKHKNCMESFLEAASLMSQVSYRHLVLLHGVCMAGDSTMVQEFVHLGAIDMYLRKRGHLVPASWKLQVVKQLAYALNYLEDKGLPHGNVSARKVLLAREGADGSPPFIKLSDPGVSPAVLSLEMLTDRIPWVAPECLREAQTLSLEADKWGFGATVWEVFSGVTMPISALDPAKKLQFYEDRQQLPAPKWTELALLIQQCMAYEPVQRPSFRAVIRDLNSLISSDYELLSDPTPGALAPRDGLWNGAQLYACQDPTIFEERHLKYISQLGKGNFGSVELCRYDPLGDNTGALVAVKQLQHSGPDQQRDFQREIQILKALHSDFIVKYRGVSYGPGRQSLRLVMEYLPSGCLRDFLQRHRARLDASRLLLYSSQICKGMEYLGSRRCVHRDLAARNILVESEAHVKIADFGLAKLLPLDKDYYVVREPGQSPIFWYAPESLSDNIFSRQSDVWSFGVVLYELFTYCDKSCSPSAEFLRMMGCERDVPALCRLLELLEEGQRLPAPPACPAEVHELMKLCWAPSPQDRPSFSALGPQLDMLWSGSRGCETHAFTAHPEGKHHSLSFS
Nature of the experiment: Inhibition of JAK3 at 10 uM by HTRF assay relative to control. In short, it runs like this: as §1

Experiment [10] concerns the target Receptor-type tyrosine-protein kinase FLT3 (Homo sapiens) (UniProt P36888). As to the kind of experiment: Inhibition of FLT3 at 10 uM by HTRF assay relative to control. In short, it runs like this: as §1

Sequence of Epidermal growth factor receptor (Homo sapiens) (P00533 whole entry): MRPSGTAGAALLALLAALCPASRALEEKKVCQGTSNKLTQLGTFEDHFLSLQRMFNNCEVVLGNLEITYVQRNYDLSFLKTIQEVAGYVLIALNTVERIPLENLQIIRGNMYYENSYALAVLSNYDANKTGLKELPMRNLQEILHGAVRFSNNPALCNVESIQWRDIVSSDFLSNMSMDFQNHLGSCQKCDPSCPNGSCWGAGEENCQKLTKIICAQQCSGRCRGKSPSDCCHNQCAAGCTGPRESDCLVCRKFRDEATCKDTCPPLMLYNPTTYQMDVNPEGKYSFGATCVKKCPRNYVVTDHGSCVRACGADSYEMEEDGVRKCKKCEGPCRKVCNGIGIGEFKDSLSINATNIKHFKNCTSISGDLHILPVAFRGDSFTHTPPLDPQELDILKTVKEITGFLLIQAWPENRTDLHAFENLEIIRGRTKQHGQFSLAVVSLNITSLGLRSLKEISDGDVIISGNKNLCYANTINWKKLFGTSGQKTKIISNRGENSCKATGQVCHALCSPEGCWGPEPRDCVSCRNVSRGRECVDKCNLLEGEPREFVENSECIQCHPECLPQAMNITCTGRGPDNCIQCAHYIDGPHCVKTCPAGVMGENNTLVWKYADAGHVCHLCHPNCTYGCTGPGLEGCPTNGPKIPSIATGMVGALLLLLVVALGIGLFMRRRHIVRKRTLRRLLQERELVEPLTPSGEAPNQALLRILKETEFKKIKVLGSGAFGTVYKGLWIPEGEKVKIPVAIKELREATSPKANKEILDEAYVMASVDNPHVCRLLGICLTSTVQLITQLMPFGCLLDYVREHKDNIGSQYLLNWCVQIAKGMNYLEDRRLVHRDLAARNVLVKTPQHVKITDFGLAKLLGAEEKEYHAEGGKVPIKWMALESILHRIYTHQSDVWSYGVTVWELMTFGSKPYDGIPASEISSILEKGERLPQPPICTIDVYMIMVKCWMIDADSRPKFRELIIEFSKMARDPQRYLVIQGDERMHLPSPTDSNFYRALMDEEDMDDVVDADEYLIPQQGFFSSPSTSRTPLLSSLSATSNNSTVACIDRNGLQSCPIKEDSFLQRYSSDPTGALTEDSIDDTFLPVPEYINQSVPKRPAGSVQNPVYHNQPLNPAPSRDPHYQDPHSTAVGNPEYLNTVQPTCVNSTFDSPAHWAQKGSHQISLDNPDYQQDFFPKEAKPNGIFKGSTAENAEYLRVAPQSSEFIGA
Sequence of Tyrosine-protein kinase Lck (Homo sapiens) (P06239 2-509 limits assumed): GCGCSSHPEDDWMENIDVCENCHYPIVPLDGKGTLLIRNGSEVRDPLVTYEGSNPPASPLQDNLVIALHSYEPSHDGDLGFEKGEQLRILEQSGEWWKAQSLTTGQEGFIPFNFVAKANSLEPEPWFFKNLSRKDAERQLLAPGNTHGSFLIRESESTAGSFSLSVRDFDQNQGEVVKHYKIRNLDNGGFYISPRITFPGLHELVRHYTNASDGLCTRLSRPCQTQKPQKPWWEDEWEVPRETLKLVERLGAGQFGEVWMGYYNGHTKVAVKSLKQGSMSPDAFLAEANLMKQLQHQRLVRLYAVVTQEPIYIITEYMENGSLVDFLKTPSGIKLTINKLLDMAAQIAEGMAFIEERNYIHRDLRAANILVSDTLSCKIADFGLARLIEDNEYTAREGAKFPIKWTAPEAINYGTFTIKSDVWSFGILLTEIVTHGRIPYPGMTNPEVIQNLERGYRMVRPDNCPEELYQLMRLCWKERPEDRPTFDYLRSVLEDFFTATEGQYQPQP
Sequence of Rho-associated protein kinase 2 (Homo sapiens) (O75116 whole entry, looked up): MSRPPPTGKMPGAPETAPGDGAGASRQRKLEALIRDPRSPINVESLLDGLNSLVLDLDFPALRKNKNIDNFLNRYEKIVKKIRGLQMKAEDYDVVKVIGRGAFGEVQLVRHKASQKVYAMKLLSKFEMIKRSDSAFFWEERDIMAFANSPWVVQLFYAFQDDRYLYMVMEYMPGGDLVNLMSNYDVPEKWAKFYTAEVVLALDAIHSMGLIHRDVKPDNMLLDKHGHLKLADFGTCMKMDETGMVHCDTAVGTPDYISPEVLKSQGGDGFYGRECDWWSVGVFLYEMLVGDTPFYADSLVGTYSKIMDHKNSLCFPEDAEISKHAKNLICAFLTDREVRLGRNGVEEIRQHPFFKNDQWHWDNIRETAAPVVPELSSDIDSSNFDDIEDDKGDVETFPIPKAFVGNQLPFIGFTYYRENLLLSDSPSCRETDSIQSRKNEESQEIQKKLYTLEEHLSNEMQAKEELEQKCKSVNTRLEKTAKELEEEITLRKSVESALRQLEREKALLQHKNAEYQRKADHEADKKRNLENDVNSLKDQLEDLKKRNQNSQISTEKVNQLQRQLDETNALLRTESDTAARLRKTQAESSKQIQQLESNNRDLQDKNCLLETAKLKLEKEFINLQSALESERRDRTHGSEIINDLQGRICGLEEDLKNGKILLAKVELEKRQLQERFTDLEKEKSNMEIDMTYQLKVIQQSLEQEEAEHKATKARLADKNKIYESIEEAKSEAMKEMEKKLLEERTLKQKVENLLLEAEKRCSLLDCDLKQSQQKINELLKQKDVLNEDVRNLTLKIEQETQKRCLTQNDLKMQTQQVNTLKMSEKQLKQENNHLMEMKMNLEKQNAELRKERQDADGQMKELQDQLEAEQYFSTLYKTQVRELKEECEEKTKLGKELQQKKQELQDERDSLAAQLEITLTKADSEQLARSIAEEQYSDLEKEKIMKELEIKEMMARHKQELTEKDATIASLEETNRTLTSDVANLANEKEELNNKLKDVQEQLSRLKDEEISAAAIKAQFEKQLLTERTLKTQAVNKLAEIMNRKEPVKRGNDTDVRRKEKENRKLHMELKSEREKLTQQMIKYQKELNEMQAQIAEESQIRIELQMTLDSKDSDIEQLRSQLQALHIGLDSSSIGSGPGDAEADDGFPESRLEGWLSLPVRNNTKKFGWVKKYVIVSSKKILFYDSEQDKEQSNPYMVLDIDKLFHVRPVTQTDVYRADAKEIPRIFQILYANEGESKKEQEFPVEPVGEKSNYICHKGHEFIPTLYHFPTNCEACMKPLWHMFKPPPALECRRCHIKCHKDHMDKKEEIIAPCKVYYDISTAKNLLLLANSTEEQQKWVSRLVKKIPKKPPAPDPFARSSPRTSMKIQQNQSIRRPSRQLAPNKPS
Sequence of Serine/threonine-protein kinase Chk2 (Homo sapiens) (O96017 whole entry): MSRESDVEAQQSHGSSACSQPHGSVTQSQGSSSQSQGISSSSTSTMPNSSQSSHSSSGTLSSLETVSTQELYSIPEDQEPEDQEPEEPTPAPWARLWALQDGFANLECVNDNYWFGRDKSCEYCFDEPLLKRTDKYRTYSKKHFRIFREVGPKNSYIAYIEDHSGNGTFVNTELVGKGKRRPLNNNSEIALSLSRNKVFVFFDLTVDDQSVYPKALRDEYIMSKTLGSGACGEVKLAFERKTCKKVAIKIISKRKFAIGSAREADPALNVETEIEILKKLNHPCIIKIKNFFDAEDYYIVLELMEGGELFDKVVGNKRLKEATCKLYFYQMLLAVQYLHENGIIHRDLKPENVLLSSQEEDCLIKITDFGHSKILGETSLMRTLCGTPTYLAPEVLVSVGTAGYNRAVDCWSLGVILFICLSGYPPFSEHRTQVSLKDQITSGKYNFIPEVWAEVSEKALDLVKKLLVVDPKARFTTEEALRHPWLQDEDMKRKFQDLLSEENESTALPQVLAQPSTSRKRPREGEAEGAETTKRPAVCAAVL
Sequence of Tyrosine-protein kinase Lyn (Homo sapiens) (P07948 2-512 limits assumed): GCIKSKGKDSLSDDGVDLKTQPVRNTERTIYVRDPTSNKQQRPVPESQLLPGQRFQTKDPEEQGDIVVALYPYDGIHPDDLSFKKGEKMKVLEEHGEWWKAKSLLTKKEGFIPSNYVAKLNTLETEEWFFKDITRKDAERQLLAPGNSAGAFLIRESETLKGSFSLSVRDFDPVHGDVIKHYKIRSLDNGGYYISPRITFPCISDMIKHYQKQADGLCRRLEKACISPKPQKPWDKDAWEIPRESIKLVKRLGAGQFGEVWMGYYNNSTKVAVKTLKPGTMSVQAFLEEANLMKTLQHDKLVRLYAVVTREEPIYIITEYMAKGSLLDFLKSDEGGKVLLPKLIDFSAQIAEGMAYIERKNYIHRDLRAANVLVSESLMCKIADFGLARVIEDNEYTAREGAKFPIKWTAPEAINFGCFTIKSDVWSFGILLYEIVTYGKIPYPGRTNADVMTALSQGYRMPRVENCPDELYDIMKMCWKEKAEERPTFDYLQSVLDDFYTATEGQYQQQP
Sequence of Mitogen-activated protein kinase 14 (Homo sapiens) (Q16539 whole entry): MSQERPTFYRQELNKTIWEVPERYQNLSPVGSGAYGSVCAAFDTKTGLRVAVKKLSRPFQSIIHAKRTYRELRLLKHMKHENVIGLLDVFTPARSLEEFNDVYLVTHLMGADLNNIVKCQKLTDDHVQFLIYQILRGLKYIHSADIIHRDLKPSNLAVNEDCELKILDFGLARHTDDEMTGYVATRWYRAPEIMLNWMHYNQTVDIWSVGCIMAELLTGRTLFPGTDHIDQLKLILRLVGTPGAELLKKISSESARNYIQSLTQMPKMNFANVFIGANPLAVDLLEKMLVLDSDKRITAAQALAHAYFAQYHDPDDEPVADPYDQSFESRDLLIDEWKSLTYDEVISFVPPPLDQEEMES
Sequence of Mitogen-activated protein kinase 8 (Homo sapiens) (P45983 whole entry): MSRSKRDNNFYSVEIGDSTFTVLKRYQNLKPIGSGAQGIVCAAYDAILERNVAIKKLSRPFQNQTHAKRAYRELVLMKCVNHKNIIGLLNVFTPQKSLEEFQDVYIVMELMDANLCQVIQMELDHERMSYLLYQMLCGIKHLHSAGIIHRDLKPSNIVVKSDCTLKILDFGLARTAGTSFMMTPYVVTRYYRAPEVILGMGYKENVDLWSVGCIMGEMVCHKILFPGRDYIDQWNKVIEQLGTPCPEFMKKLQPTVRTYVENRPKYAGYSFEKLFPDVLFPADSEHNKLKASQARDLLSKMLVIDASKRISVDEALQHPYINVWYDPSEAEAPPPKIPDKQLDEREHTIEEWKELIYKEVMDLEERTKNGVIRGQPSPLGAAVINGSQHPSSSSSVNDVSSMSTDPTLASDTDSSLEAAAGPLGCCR

Turning to `Cc1cccc(CN2CCN(c3cc(N(C)c4cccc(C)c4)ncn3)CC2)c1`, the inhibition in [1] was determined as 0%; in experiment [2] it was 1%; in experiment [3] it was 0%; in experiment [4], 2%; in experiment [5] it was 9%; in experiment [6] it was 1%. Also, the inhibition came out at 1% in experiment [7], 3% in [8], 6% in [9] and 0% in experiment [10].

Take `CN(CCCn1ccnc1)C(=O)[C@@H]1CCCN1c1nccc(Nc2ccccc2)n1`: the inhibition in experiment [1] was found to be 0%; in experiment [2], 1%; in experiment [3], 5%; in experiment [4], 5%; in experiment [5], 0%; in experiment [6], 3%. Further, the inhibition came out at 1% in [7], 0% in experiment [8], 0% in experiment [9] and 0% in experiment [10].

`Cc1cccc(N(C)c2cc(Nc3ccc(CC(=O)Nc4ccc5ncsc5c4)cc3)ncn2)c1`: the inhibition was found to be 0% in [1]; 22% in experiment [2]; 87% in [3]; 0% in experiment [4]; 7% in [5]; 0% in [6]. In addition, the inhibition in [7] is 57%; in [8] it was 16%; in experiment [9], 12%; in experiment [10] it was 67%.

With `O=C(NCCc1ccc(O)cc1)c1cccc(Nc2nccc(Nc3ccc4ncsc4c3)n2)c1`, the inhibition in [1] was 1%; in [2], 11%; in experiment [3] it was 0%; in experiment [4], 0%; in experiment [5] it was 55%; in [6], 11%. In addition, the inhibition in experiment [7] was 9%; in experiment [8], 27%; in [9], 11%; in experiment [10], 98%.

Consider `COC[C@@H]1CCCN1C(=O)[C@@H]1CCCN1c1cc(Nc2cccc(OC)c2)nc(N)n1`, for which the inhibition in experiment [1] was found to be 0%; in experiment [2], 0%; in experiment [3] it was 2%; in [4], 0%; in experiment [5], 0%; in experiment [6] it was 9%. Also, the inhibition is 8% in [7], 13% in [8], 0% in [9] and 0% in experiment [10].

For `Cc1cc(C(=O)N2CCN(c3ncnc4c3CN(Cc3ccccc3)CC4)CC2)c(C)n1C`, the inhibition in experiment [1] is 0%; in experiment [2], 0%; in experiment [3] it was 0%; in experiment [4] it was 2%; in experiment [5], 0%; in experiment [6] it was 3%. In addition, the inhibition in experiment [7] came out at 0%; in experiment [8] it was 2%; in [9], 0%; in experiment [10] it was 0%.

Take `Cc1cccc(Oc2ccnc(N3CCC[C@H]3C(=O)NCCCn3ccnc3)n2)c1`: the inhibition stood at 0% in [1]; 0% in experiment [2]; 0% in experiment [3]; 0% in experiment [4]; 0% in experiment [5]; 2% in experiment [6]. For the same compound, the inhibition in experiment [7] amounted to 3%; in [8], 1%; in experiment [9], 7%; in experiment [10] it was 0%.

In the case of `CN(CCc1ccccn1)C(=O)[C@@H]1CCCN1c1nccc(Nc2ccccc2)n1`, the inhibition was 0% in experiment [1]; 0% in experiment [2]; 0% in experiment [3]; 3% in [4]; 0% in experiment [5]; 0% in experiment [6]. In addition, the inhibition in [7], in [8], in experiment [9] and in experiment [10] was 0% in each case.

Regarding `COc1cccc(Nc2cc(Nc3cccc(C(=O)NCCCn4ccnc4)c3)nc(N)n2)c1`, the inhibition came out at 0% in experiment [1]; 12% in [2]; 91% in experiment [3]; 3% in experiment [4]; 71% in [5]; 4% in experiment [6]. Moreover, the inhibition in experiment [7] turned out to be 11%; in [8], 2%; in experiment [9], 11%; in experiment [10], 1%.

With `COc1cccc(Nc2cc(N3CCC[C@H]3C(=O)NCCN3CCCCC3)nc(N)n2)c1`, the inhibition amounted to 0% in [1]; 0% in [2]; 0% in experiment [3]; 0% in experiment [4]; 10% in experiment [5]; 6% in experiment [6]. The inhibition in [7] was determined as 0%; in experiment [8] it was 8%; in [9] it was 0%; in experiment [10], 0%.

Regarding `O=C(c1nc(SCc2ccc(Cl)cc2)n2ccccc12)N1CCN(c2ncnc3c2CN(Cc2ccccc2)CC3)CC1`, the inhibition in experiment [1] is 0%; in [2], 0%; in experiment [3], 0%; in experiment [4], 0%; in experiment [5], 7%; in experiment [6] it was 2%. The inhibition in [7] was 5%; in experiment [8] it was 1%; in experiment [9], 3%; in experiment [10], 0%.

For `COc1cccc(Nc2cc(Nc3cccc(C(=O)N(C)CCc4ccccn4)c3)nc(N)n2)c1`, the inhibition in experiment [1] came out at 0%; in experiment [2] it was 2%; in experiment [3], 36%; in experiment [4], 4%; in [5] it was 19%; in [6], 6%. Further, the inhibition was determined as 5% in [7], 9% in experiment [8], 18% in experiment [9] and 0% in experiment [10].

As to `Nc1nc(Nc2ccc(C(=O)NCCc3ccncc3)cc2)cc(N2CCOCC2)n1`, the inhibition in [1] was 0%; in experiment [2], 1%; in [3] it was 0%; in experiment [4] it was 0%; in experiment [5] it was 11%; in experiment [6], 4%. For the same compound, the inhibition in experiment [7] stood at 10%; in experiment [8] it was 1%; in experiment [9], 0%; in [10] it was 0%.

`O=C(CN1CCN(c2ncnc3c2CN(Cc2ccccc2)CC3)CC1)Nc1cc(F)ccc1F`: the inhibition stood at 0% in [1]; 0% in experiment [2]; 0% in [3]; 5% in experiment [4]; 0% in [5]; 0% in experiment [6]. The inhibition was determined as 3% in experiment [7], 2% in experiment [8], 2% in experiment [9] and 0% in experiment [10].

Take `O=C(C1CCN(c2nccc(Nc3ccccc3)n2)CC1)N1CC[C@@H](O)C1`: the inhibition in [1], in [2], in experiment [3], in experiment [4], in experiment [5] and in experiment [7] was 0% each time. The values for the inhibition in experiment [8], in [9] and in experiment [10] were 14%, 0% and 0%, respectively.

As usually defined, the inhibition is the relative decrease from the control value, in per cent.
